ChEMBL document CHEMBL1153887, “Cyclocondensation reaction of heterocyclic carbonyl compounds. Part XIII: synthesis and cytotoxic activity of some 3,7-diaryl-5-(3,4,5-trimethoxyphenyl)pyrazolo[4,3-e][1,2,4]triazines” (Eur J Med Chem, 2009)

Key:
CCRF-CEM [1] = assay: Cytotoxicity against human CEM cells after 72 hrs by MTT assay; assay type: cell-based
A549 = assay: Cytotoxicity against human A549 cells after 72 hrs by MTT assay; assay type: functional, cell-based; conditions: A549, 72 h
K562 [2] = assay: Cytotoxicity against human K562 cells after 72 hrs by MTT assay; assay type: functional, cell-based; conditions: K562, 72 h
K562 [3] = assay: Cytotoxicity against human paclitaxel-resistant K562 cells after 72 hrs by MTT assay; assay type: functional, cell-based; conditions: K562, 72 h
Procedure, shortened: (§1)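 Cells seeded at 2500–30,000 cells/well and left 24 h at 37 °C, 5% CO₂, then fourfold dilution series in duplicate for 72 h. MTT for 4 h, formazan dissolved in 10% SDS (pH 5.5), OD read at 540 nm against controls. Mean of three independent experiments.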

CCRF-CEM [4] = assay: Cytotoxicity against human daunorubicin-resistant CEM cells after 72 hrs by MTT assay; assay type: cell-based; procedure, shortened: as §1

Row | SMILES | IC50 (CCRF-CEM [1]) [µM] | IC50 (A549) [µM] | IC50 (K562 [2]) [µM] | IC50 (K562 [3]) [µM] | IC50 (CCRF-CEM [4]) [µM]
1 | COc1ccc(N/N=C(\c2cc(OC)c(OC)c(OC)c2)c2nc(-c3ccccc3)n[nH]c2=O)cc1 | 4.16 | 3.06 | 6.27 | 11 | 9.46
2 | COc1cc(-c2nnc3c(n2)c(-c2cc(OC)c(OC)c(OC)c2)nn3-c2cc(OC)c(OC)c(OC)c2)cc(OC)c1OC | 246 | 194 | 241 | 250 | 201
3 | COc1cc(/C(=N\Nc2ccccc2)c2nc(-c3ccc(Cl)cc3)n[nH]c2=O)cc(OC)c1OC | 10.8 | 22.1 | 17.5 | 33.1 | 37.7
4 | COc1cc(-c2nn(-c3ccc(Cl)cc3)c3nnc(-c4ccccc4)nc23)cc(OC)c1OC | 150 | 57.3 | 250 | 173 | 156
5 | COc1cccc(-n2nc(-c3cc(OC)c(OC)c(OC)c3)c3nc(-c4ccc(Cl)cc4)nnc32)c1 | 54.7 | 2.86 | 192 | 219 | 108
6 | COc1cccc(N/N=C(\c2cc(OC)c(OC)c(OC)c2)c2nc(-c3ccccc3)n[nH]c2=O)c1 | 8.6 | 8.3 | 12.7 | 13.7 | 19.3
7 | COc1cccc(N/N=C(\c2cc(OC)c(OC)c(OC)c2)c2nc(-c3ccc(Cl)cc3)n[nH]c2=O)c1 | 11.5 | 8.32 | 41.8 | 26.3 | 133
8 | COc1cc(-c2nn(-c3ccccc3)c3nnc(-c4ccc(Cl)cc4)nc23)cc(OC)c1OC | 11.6 | 130 | 220 | 225 | 113
9 | COc1cc(/C=C(/NC(=O)c2cc(OC)c(OC)c(OC)c2)C(=O)NN)cc(OC)c1OC | 123 | 103 | 160 | 153 | 126
10 | COc1ccc(-c2nnc3c(n2)c(-c2cc(OC)c(OC)c(OC)c2)nn3-c2ccc(Cl)cc2)cc1 | 115 | 113 | 203 | 232 | 118
11 | COc1ccc(-c2nnc3c(n2)c(-c2cc(OC)c(OC)c(OC)c2)nn3-c2ccccc2)cc1 | 114 | 78.8 | 166 | 203 | 114
12 | COc1ccccc1-n1nc(-c2cc(OC)c(OC)c(OC)c2)c2nc(-c3cc(OC)c(OC)c(OC)c3)nnc21 | 126 | 15 | 182 | 156 | 125
13 | COc1ccc(N/N=C(\c2cc(OC)c(OC)c(OC)c2)c2nc(-c3ccc(Cl)cc3)n[nH]c2=O)cc1 | 9.49 | 2.34 | 7.5 | 8.33 | 9.16
14 | COc1cc(/C=C(/NC(=O)c2ccccc2)C(=O)NN)cc(OC)c1OC | 124 | 164 | 162 | 162 | 121
15 | COc1cc(-c2nn(-c3ccc(Cl)cc3)c3nnc(-c4ccc(Cl)cc4)nc23)cc(OC)c1OC | 68.9 | 155 | 190 | 222 | 126
16 | COc1ccc(-c2nnc3c(n2)c(-c2cc(OC)c(OC)c(OC)c2)nn3-c2cccc(OC)c2)cc1 | 54.5 | 124 | 115 | 174 | 184
17 | COc1cc(-c2nn(-c3ccccc3)c3nnc(-c4ccccc4)nc23)cc(OC)c1OC | 109 | 86.6 | 169 | 216 | 108
18 | COc1cc(/C=C(/NC(=O)c2ccc(Cl)cc2)C(=O)NN)cc(OC)c1OC | 134 | 161 | 166 | 174 | 130
19 | COc1cc(Cc2nc(-c3ccccc3)n[nH]c2=O)cc(OC)c1OC | 2.71 | 3.46 | 1.17 | 3.88 | 3.21
20 | COc1ccc(-c2n[nH]c(=O)c(/C(=N/Nc3ccc(Cl)cc3)c3cc(OC)c(OC)c(OC)c3)n2)cc1 | 20.2 | 18.5 | 41.3 | 238 | 50.1

Row | SMILES | IC50 (CCRF-CEM [1]) [µM] | IC50 (A549) [µM] | IC50 (K562 [2]) [µM] | IC50 (K562 [3]) [µM] | IC50 (CCRF-CEM [4]) [µM]
21 | COc1ccc(C(=O)N/C(=C/c2cc(OC)c(OC)c(OC)c2)C(=O)NN)cc1 | 144 | 134 | 172 | 167 | 147
22 | COc1ccc(-c2n[nH]c(=O)c(/C(=N/Nc3ccccc3)c3cc(OC)c(OC)c(OC)c3)n2)cc1 | 9.81 | 23.7 | 18.4 | 31.8 | 39.8
23 | COc1ccc(-c2n[nH]c(=O)c(/C(=N/Nc3ccccc3OC)c3cc(OC)c(OC)c(OC)c3)n2)cc1 | 54.6 | 250 | 148 | 250 | 141
24 | COc1cc(/C(=N\Nc2ccc(Cl)cc2)c2nc(-c3ccccc3)n[nH]c2=O)cc(OC)c1OC | 25.1 | 8.55 | 12 | 38.4 | 46.8
25 | COc1ccc(-n2nc(-c3cc(OC)c(OC)c(OC)c3)c3nc(-c4ccccc4)nnc32)cc1 | 117 | 39 | 84.4 | 150 | 100
26 | COc1cccc(N/N=C(\c2cc(OC)c(OC)c(OC)c2)c2nc(-c3cc(OC)c(OC)c(OC)c3)n[nH]c2=O)c1 | 7.83 | 3.38 | 112 | 22.1 | 140
27 | COc1cc(N/N=C(\c2cc(OC)c(OC)c(OC)c2)c2nc(-c3cc(OC)c(OC)c(OC)c3)n[nH]c2=O)cc(OC)c1OC | 53.8 | 162 | 94.3 | 118 | 158
28 | COc1ccc(N/N=C(\c2cc(OC)c(OC)c(OC)c2)c2nc(-c3cc(OC)c(OC)c(OC)c3)n[nH]c2=O)cc1 | 5.71 | 3.39 | 18.7 | 8.91 | 34.6
29 | COc1ccc(-c2nnc3c(n2)c(-c2cc(OC)c(OC)c(OC)c2)nn3-c2ccc(OC)cc2)cc1 | 124 | 113 | 186 | 229 | 118
30 | COc1ccc(-c2n[nH]c(=O)c(/C(=N/Nc3cccc(OC)c3)c3cc(OC)c(OC)c(OC)c3)n2)cc1 | 68.7 | 250 | 162 | 250 | 132
31 | COc1ccc(-c2n[nH]c(=O)c(Cc3cc(OC)c(OC)c(OC)c3)n2)cc1 | 3.15 | 9.31 | 3.07 | 19.9 | 13.3
32 | COc1cc(Cc2nc(-c3ccc(Cl)cc3)n[nH]c2=O)cc(OC)c1OC | 12.9 | 15.8 | 9.63 | 24.7 | 14.6
33 | COc1ccc(-n2nc(-c3cc(OC)c(OC)c(OC)c3)c3nc(-c4ccc(Cl)cc4)nnc32)cc1 | 226 | 113 | 248 | 250 | 139
34 | COc1cc(/C(=N\Nc2ccccc2)c2nc(-c3ccccc3)n[nH]c2=O)cc(OC)c1OC | 10.6 | 7.14 | 11.5 | 19.3 | 18.2
35 | COc1cc(/C(=N\Nc2ccc(Cl)cc2)c2nc(-c3ccc(Cl)cc3)n[nH]c2=O)cc(OC)c1OC | 7.67 | 3.81 | 10.2 | 12.5 | 37.7
36 | COc1cccc(-n2nc(-c3cc(OC)c(OC)c(OC)c3)c3nc(-c4ccccc4)nnc32)c1 | 8.41 | 0.61 | 117 | 159 | 99.3
37 | COc1cc(Cc2nc(-c3cc(OC)c(OC)c(OC)c3)n[nH]c2=O)cc(OC)c1OC | 38.4 | 117 | 82.1 | 138 | 129
38 | COc1ccc(-c2nnc3c(n2)c(-c2cc(OC)c(OC)c(OC)c2)nn3-c2ccccc2OC)cc1 | 105 | 6.58 | 178 | 155 | 119
39 | COc1cccc(-n2nc(-c3cc(OC)c(OC)c(OC)c3)c3nc(-c4cc(OC)c(OC)c(OC)c4)nnc32)c1 | 48.3 | 163 | 164 | 141 | 109
40 | COc1ccc(-n2nc(-c3cc(OC)c(OC)c(OC)c3)c3nc(-c4cc(OC)c(OC)c(OC)c4)nnc32)cc1 | 36.9 | 75.6 | 66.2 | 161 | 118
